This note sets out measurements from ChEMBL document CHEMBL1124534, “Synthesis, mechanism of action, and biological evaluation of mitosenes” (1989).

By T/C is commonly meant the ratio of treated to control.

The test system of one assay is A204. Put plainly: In vitro antitumor activity against A204 rhabdomyosarcoma tumor cell line was determined. Type of assay: functional. The note with it: Homo sapiens, read-out: ID50 (the source's name). The essentials:
(§1)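 Cell growth inhibition in vitro measured by the PIT method, with mitomycin C as positive reference.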

For another assay, the system named is L1210. Put plainly: In vitro antitumor activity against L1210 lymphocytic leukemia tumor cell line was determined. It counts as functional. The note with it: Mus musculus, read-out: ID50 (the source's name). The essentials:
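Inhibition of L1210 leukemia colony formation in vitro, with mitomycin C as positive reference.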

A further assay deals with WiDr. Put plainly: In vitro antitumor activity against WiDr colon carcinoma tumor cell line was determined. Type of assay: functional. To be noted: Homo sapiens, read-out: ID50 (the source's name). The method, boiled down: as §1
The test system of assay [1] is Mus musculus. In words: Body wieght treated/body weight untreated controls of compound (40 mg/Kg) was evaluated in vivo for antitumor activity against MAC 16 in female NMRI mice on day 12. Type of assay: functional.
Assay [2] relates to Mus musculus. Put plainly: Body wieght treated/body weight untreated controls of compound (40 mg/Kg) was evaluated in vivo for antitumor activity against MAC 16 in female NMRI mice on day 4. Type of assay: functional.
In assay [3] the test system is Mus musculus. In words: Percentage change in body weight [(day 6 - day 1)/ day 1] for antitumor activity against P388 Leukemia in CD2 mice at fractioned dose treatment of 25 mg/Kg. Type of assay: functional. The method, boiled down:
(§2)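 Mouse P388 leukemia model. Drugs were given intraperitoneally, either as a single injection or once daily for 9 consecutive days (fractioned schedule). Outcomes were median survival time in days, %T/C, and % body weight change.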

For assay [4], the system named is Mus musculus. In words: Percentage change in body weight [(day 6 - day 1)/ day 1] for antitumor activity against P388 Leukemia in CD2 mice at fractioned dose treatment of 70 mg/Kg. It counts as functional. The note with it: in the assay text read “single dose treatment” for “fractioned dose treatment”. The essentials: as §2
The subject of assay [5] is Mus musculus. In words: Mean relative body weight change of treated / mean relative body weight change of control when compound (50 mg/kg/day) administered to inhibit growth of human tumor xenograft GXF 97 was reported at day 21 in mice. Type of assay: functional. The essentials: (§3)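 GXF 97 xenograft grown subcutaneously in nude mice for 24 days, then randomized; ip dosing began 1 day later, given on days 1-4, with 4-5 mice per group. Read-out is mean relative body weight change of treated divided by mean relative body weight change of controls, in %.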
Background: In xenograft studies the graft and the host belong to different species.

Assay [6] relates to Mus musculus. Put plainly: Percent change in body weight [(day 6 - day 1)/ day 1] when P388 Leukemic CD2 mice were treated with a compound (50 mg/Kg). Type of assay: functional.
For assay [7], the system named is Mus musculus. In words: Percentage change in body weight [(day 6 - day 1)/ day 1] for antitumor activity against P388 Leukemia in CD2 mice at fractioned dose treatment of 18 mg/Kg. It counts as functional. The method, boiled down: as §2
Assay [8] relates to Mus musculus. In words: Mean relative body weight change of treated / mean relative body weight change of control when compound (50 mg/kg/day) administered to inhibit growth of human tumor xenograft GXF 97 was reported at day 14 in mice. It counts as functional. The essentials:
as §3

Assay [9] has as its system Mus musculus. In words: Mean relative body weight change of treated / mean relative body weight change of control when compound (50 mg/kg/day) administered to inhibit growth of human tumor xenograft GXF 97 was reported at day 28 in mice. It counts as functional. The essentials:
as §3

Assay [10] deals with Mus musculus. Put plainly: Median survival time in days for antitumor activity against P388 Leukemia in CD2 mice at a single dose treatment of 50 mg/Kg. Type of assay: functional. The essentials: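 P388 leukemia-bearing mice were given one intraperitoneal injection. The read-out was median survival time in days, reported alongside %T/C and % body weight change.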
For assay [11], the system named is Mus musculus. Put plainly: Median survival time in days for antitumor activity against P388 Leukemia in CD2 mice at fractioned dose treatment of 18 mg/Kg. Type of assay: functional. The essentials:
(§4)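 P388 leukemia-bearing mice were dosed intraperitoneally once daily for 9 consecutive days (fractioned schedule). The read-out was median survival time in days, reported alongside %T/C and % body weight change.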

Assay [12] deals with Mus musculus. In words: Median survival time in days for antitumor activity against P388 Leukemia in CD2 mice at fractioned dose treatment of 25 mg/Kg. It counts as functional. The method, boiled down:
as §4

For assay [13], the system named is Mus musculus. Put plainly: Percent inhibition of compound (50 mg/Kg) was evaluated in vivo for antitumor activity against MAC 13 in female NMRI mice on day 2. Type of assay: functional. The essentials: (§5)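 MAC 13 in female NMRI mice. Drugs were given in arachis oil BP by ip route on day 2 or day 29. % inhibition was derived from treated/untreated control tumor weight (volume); a negative value indicates stimulation.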

Assay [14] has as its system Mus musculus. Put plainly: Percent inhibition of compound (50 mg/Kg) was evaluated in vivo for antitumor activity against MAC 13 in female NMRI mice on day 29. Type of assay: functional. The essentials: as §5
The subject of assay [15] is Mus musculus. In words: Ability of intraperitoneally administered compound (50 mg/kg/day) to inhibit growth of human tumor xenograft GXF 97 was assessed on day 14 tested in five mice. Type of assay: functional. The method, boiled down:
(§6)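 GXF 97 human gastric xenograft grown subcutaneously in nude mice for 24 days, then randomized; dosing began 1 day later as ip injections on days 1-4. Groups had 4-5 mice. Tumor length and width were measured. %T/C = median relative tumor size of treated / median relative tumor size of controls.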

Assay [16] concerns Mus musculus. Put plainly: Ability of intraperitoneally administered compound (50 mg/kg/day) to inhibit growth of human tumor xenograft GXF 97 was assessed on day 21 tested in five mice. It counts as functional. The method, boiled down: as §6
For assay [17], the system named is Mus musculus. In words: Percent T/C ([…]) for antitumor activity against P388 Leukemia in CD2 mice at a single dose treatment of 50 mg/Kg. It counts as functional. The method, boiled down:
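P388 leukemia mice given a single intraperitoneal injection. Median survival time (days) and body weight change were recorded. %T/C was derived from the survival of treated versus control mice.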

In assay [18] the test system is Mus musculus. In words: Percent T/C ([…]) for antitumor activity against P388 Leukemia in CD2 mice at fractioned dose treatment of 18 mg/Kg. It counts as functional. The essentials: as §2
Assay [19] relates to Mus musculus. Put plainly: Percent T/C ([…]) for antitumor activity against P388 Leukemia in CD2 mice at fractioned dose treatment of 25 mg/Kg. Type of assay: functional. The method, boiled down:
as §2

In assay [20] the test system is Mus musculus. In words: Percent T/C ([…]) for antitumor activity against P388 Leukemia in CD2 mice at fractioned dose treatment of 70 mg/kg. Type of assay: functional. To be noted: in the assay text read “single dose” for “fractioned dose”. The essentials: as §2
Assay [21] deals with Mus musculus. In words: Ability of intraperitoneally administered compound (50 mg/kg/day) to inhibit growth of human tumor xenograft GXF 97 was assessed on day 28 tested in five mice. Type of assay: functional. The method, boiled down: as §6
Assay [22] deals with Mus musculus. Put plainly: Relative tumor size on day 28 was reported when compound (50 mg/kg/day) administered to inhibit growth of human tumor xenograft GXF 97 in mice tested after 28 days. Type of assay: functional. The essentials: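 GXF 97 human gastric xenograft grown subcutaneously in nude mice for 24 days, then mice randomized; treatment began 1 day later. Fractioned ip injections on days 1-4, or single iv injection on day 1; 4-5 mice per group. Tumor size from length and width; relative tumor size (% of controls) read at day 28.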

Assay [23] relates to Mus musculus. Put plainly: Compound (40 mg/Kg) was evaluated in vivo for antitumor activity against MAC 16 in female NMRI mice on day 12 and ratio of tumor weight of treated to that of control was determined. Type of assay: functional.
For assay [24], the system named is Mus musculus. Put plainly: Compound (40 mg/Kg) was evaluated in vivo for antitumor activity against MAC 16 in female NMRI mice on day 4 and ratio of tumor weight of treated to that of control was determined. Type of assay: functional.
Assay [25] relates to Mus musculus. Put plainly: Median survival time in days for antitumor activity against P388 Leukemia in CD2 mice at single dose treatment of 70 mg/kg.
Assay [26] concerns Mus musculus. In words: Compound (50 mg/Kg) was evaluated in vivo for antitumor activity against MAC 13 in female NMRI mice on day 2 and ratio of tumor weight of treated to that of control was determined.
The test system of assay [27] is Mus musculus. Put plainly: Compound (50 mg/Kg) was evaluated in vivo for antitumor activity against MAC 13 in female NMRI mice on day 29 and ratio of tumor weight of treated to that of control was determined.

Converted amounts (≈) assume the structure as drawn.

For `CCNC(=O)OCc1c2c(n3c1C(O)CC3)C(=O)C=C(OC)C2=O` (stereo unspecified), the IC50 worked out at 0.001 µg/mL (≈ 0.00299 µM) with A204, 0.118 µg/mL (≈ 0.353 µM) in the assay on L1210 and 0.029 µg/mL (≈ 0.0867 µM) in the assay with WiDr.
On to `CCNC(=O)OCc1c2c(n3c1C(O)CC3)C(=O)C(C)=C(OC)C2=O` (stereo unspecified), for which the IC50 in the assay on A204 is 0.001 µg/mL (≈ 0.00287 µM); with L1210, 0.206 µg/mL (≈ 0.591 µM); in the assay on WiDr, 0.051 µg/mL (≈ 0.146 µM).
With `COC1=C(Br)C(=O)c2c(c(COC(C)=O)c3n2CCC3OC(C)=O)C1=O` (stereo unspecified), the IC50 in the assay on A204 turned out to be 0.479 µg/mL (≈ 1.12 µM); in the assay with L1210 it was 0.217 µg/mL (≈ 0.509 µM); with WiDr, 0.492 µg/mL (≈ 1.15 µM).
For the compound `CCCC(=O)OCc1c2c(n3c1C(OC(=O)CCC)CC3)C(=O)C(C)=C(OC)C2=O` (stereo unspecified), the IC50 was 0.021 µg/mL (≈ 0.0503 µM) with A204, more than 0.64 µg/mL in the assay with L1210 and 0.069 µg/mL (≈ 0.165 µM) in the assay on WiDr.
As to `COC1=C(Br)C(=O)c2c(c(COC(C)=O)c3n2CCCC3OC(C)=O)C1=O` (stereo unspecified), the values for the IC50 in the assay on A204, in the assay on L1210 and in the assay on WiDr were 4.14 µg/mL (≈ 9.39 µM), 1.12 µg/mL (≈ 2.54 µM) and 6.49 µg/mL (≈ 14.7 µM), respectively.
Turning to `COC1=CC(=O)c2c(c(CO)c3n2CCCC3O)C1=O` (stereo unspecified), the IC50 stood at 1.2 µg/mL (≈ 4.31 µM) with A204, 1.33 µg/mL (≈ 4.78 µM) in the assay with L1210 and 2.17 µg/mL (≈ 7.83 µM) with WiDr.
For `CCNC(=O)OCc1c2c(n3c1C(O)CCC3)C(=O)C=C(OC)C2=O` (stereo unspecified) the same measures were less than 0.1 µg/mL, 0.942 µg/mL (≈ 2.7 µM) and 0.18 µg/mL (≈ 0.517 µM).
As for `COC1=C(C)C(=O)c2c(c(CO)c3n2CCC3O)C1=O` (stereo unspecified), the values for the IC50 in the assay with A204, in the assay on L1210 and in the assay on WiDr were 0.641 µg/mL (≈ 2.31 µM), 2.6 µg/mL (≈ 9.39 µM) and 1.33 µg/mL (≈ 4.81 µM), respectively. The BW with Mus musculus [1] came to 93%; with Mus musculus [2], 118%. In addition, the BWC in the assay on Mus musculus [3] is 17.1%; with Mus musculus [4], -0.9%; in the assay on Mus musculus [5], 107.2%; in the assay on Mus musculus [6] it was 2.5%; in the assay with Mus musculus [7] it was 17.3%; in the assay on Mus musculus [8] it was 103.8%. For the same compound, the BWC with Mus musculus [9] worked out at 103.4%. Moreover, the MST was 11 days in the assay on Mus musculus [10], 11 days in the assay with Mus musculus [11], 11 days in the assay on Mus musculus [12] and 10 days in the assay on Mus musculus [25]. In addition, the I in the assay with Mus musculus [13] is recorded as 3%; with Mus musculus [14], -21%. Also, the T/C in the assay on Mus musculus [15] is 12.6%; in the assay with Mus musculus [16], 4.8%; in the assay on Mus musculus [17] it was 100%; in the assay on Mus musculus [18], 100%; in the assay on Mus musculus [19], 100%; in the assay on Mus musculus [20], 91%. The T/C was found to be 3.1% in the assay with Mus musculus [21]; 89% in the assay with Mus musculus [23]; 102% in the assay on Mus musculus [24]; 97% with Mus musculus [26]; 121% in the assay with Mus musculus [27]. The “Relative TS” value with Mus musculus [22] turned out to be 20.6%.
